Source: PubChem
Rows were chosen to be rich in hits. Some 9.6% of all compounds tested hit in one or more screens of this group.
MT stabilize HCS: microtubule stabilizers in HeLa cells, primary screen, imaging, high-content imaging; HeLa tubulin immunostaining HCS, 24 h; share of cells brighter than vehicle mean+2SD; % tubulin-high responders, % at 10 µM; 200,000 tested, 0.83% active;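 active = plate Z-score above 3 for both tubulin-high and condensed-nucleus cell shares, with cell loss under 80%, at 10 µM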;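 note: anti alpha tubulin signal scored within the nucleus-defined area of each cell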
BaF3 tox: parental Ba/F3 cell viability inhibition, counter-screen for JAK2V617F inhibitor project, murine pro-B, CellTiter-Glo luminescence; 220,000 tested, 1.1% active; CellTiter-Glo ATP luminescence; inhibition, % at 5.6 µM;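 active = inhibition above a per-campaign cutoff, the mean inhibition of all tested compounds plus 3 SD, cut at about 27% in these data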;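 note: 0% = DMSO wells and 100% = JAK Inhibitor I control wells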
APP 5UTR inh: inhibitors of APP translation via 5'UTR reporter, primary screen, APP 5'UTR luciferase, SH-SY5Y cells; 190,000 tested, 0.82% active; inhibition, % at 2 µM; SH-SY5Y APP 5'UTR-luciferase reporter, luminescence; AID 1285, 2008;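 active = inhibition above a set limit, derived from the sample mean plus 3 SD, cut at about 45% in these data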
bCat nuc transl: modulators of beta-catenin nuclear translocation, primary screen, imaging, HeLa cells, immunofluorescence, high-content | AID 1665, 2009 | 190,000 tested, 0.3% active | nuclear translocation activity, % at 5 µM;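 active = nuclear translocation activity above 50% at 5 µM, with a well cell count of 50 or more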;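 note: per-cell ratio of nuclear to cytoplasmic median beta-catenin stain intensity; plate controls were DMSO negative control for no effect and GSK-3 inhibitor IX positive control for full effect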
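test system = HeLa cells, endogenous beta-catenin | dosing = single 5 µM dose plus 0.02–20 µM confirmation series | times = compound treatment 24 h, 37°C, 5% CO2 | technique = beta-catenin immunofluorescence imaging with DAPI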
Ba/F3 V617F tox: reduced viability of JAK2V617F-dependent Ba/F3 cells, primary screen, JAK2V617F inhibitor project, cell-based, Ba/F3 EpoR-JAK2V617F, luminescence; 220,000 tested, 1.1% active; AID 1446, 2008; ATP luminescence; inhibition, % at 5.6 µM;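 active = inhibition above the campaign mean plus 3 SD over all tested compounds, cut at about 24% in these data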;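 note: cytokine-independent growth of Ba/F3 cells driven by EpoR plus mutant JAK2; 0% = DMSO-treated cells and 100% = JAK inhibitor I control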
Lmaj promast: Leishmania major promastigote growth inhibition, primary screen | Leishmania major promastigotes, resazurin fluorescence viability | inhibition, % at 10 µM | 200,000 tested, 9% active; in the data active = inhibition above about 50%;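 note: promastigotes grown with compound for 44 hours at 28 °C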
Starred values were filed as active, the others as inactive; · = not tested or not shown.

SMILES	MT stabilize HCS	BaF3 tox	APP 5UTR inh	bCat nuc transl	Ba/F3 V617F tox	Lmaj promast
Cc1ccc(Cn2ccc(NC(=O)c3nc4ncccn4n3)n2)cc1	2.7	3.6	-15.3	-0.2	1.0	50.8*
O=C(NCCc1ccccc1)C(=O)NCC1OCCN1S(=O)(=O)c1ccc([N+](=O)[O-])cc1 (centres undefined)	3.1	3.3	-10.0	0.6	-3.6	40.1
O=C(Nc1nccs1)c1cccc(N2C(=O)C3C4C=CC(C4)C3C2=O)c1 (centres undefined)	3.1	-0.1	5.2	·	-2.3	51.4*
CCC(C(=O)NCc1ccncc1)c1ccccc1 (centres undefined)	1.5	1.1	13.1	4.2	-4.0	-4.1
Cc1cc(=O)oc2c(C(=O)/C=C/c3ccccc3)c(O)ccc12	2.4	7.4	7.7	2.8	-1.6	51.7*
Cc1cc(NC(=O)CCSc2ccc(Cl)cc2)no1	3.8	2.7	3.9	0.2	3.9	2.6
Cc1nc2c(ccc3nc(NC(=O)c4ccc5c(c4)OCCO5)sc32)s1	8.1	5.1	-123.1	10.0	-2.4	62.6*
CC(C)c1cccc(C(C)C)c1NC(=O)CNCc1ccccc1F	1.3	9.0	4.8	·	0.9	59.9*
O=C(O)c1ccc(N2C(=O)/C(=C/c3ccc(-c4ccc([N+](=O)[O-])cc4)o3)C=C2c2ccccc2)cc1	10.2	4.2	18.9	3.3	-1.2	98.8*
O=[N+]([O-])c1ccc2c(c1)ncn2-c1ccccc1	7.3	10.0	-5.1	-1.4	4.3	1.2
CC1(C)C2CCC(C2)C1(C)NC(=O)CNCC1CCCCC1 (centres undefined)	2.3	6.9	-3.8	-4.6	3.9	16.0
Cc1onc(-c2ccccc2Cl)c1C(=O)N(C)C1CCCCC1	1.8	61.5*	5.4	·	67.0*	78.2*
O=C(Nc1cccc2nsnc12)c1ccc(-c2cccc(Cl)c2)o1	3.1	7.3	-0.2	-0.7	5.6	-1.0
CN(c1ccccc1)S(=O)(=O)c1ccc(NC(=S)Nc2ccccc2)cc1	1.3	6.3	-5.2	0.2	-1.3	92.7*
OC1CCN(c2cc(-c3ccccc3)nc3cc(-c4ccc(F)cc4)nn23)CC1	2.2	10.8	-12.7	-0.4	6.5	19.4
Cn1c(=O)n(C)c2cc(NS(=O)(=O)c3ccc(C(C)(C)C)cc3)ccc21	4.1	29.9*	0.1	1.8	11.8	48.9
O=C(c1ccc(-c2ccccc2)cc1)C1CCCN(C(=O)c2ccncc2)C1 (centres undefined)	1.2	3.1	-9.4	0.4	-4.5	16.6
COCC(C)n1c(SCC(=O)N2CCc3ccccc3C2)nc2ccccc2c1=O (centres undefined)	1.9	2.3	-6.2	-1.7	-0.8	90.5*
COc1cc2nc(SCc3c(C)noc3C)n(CCC3=CCCCC3)c(=O)c2cc1OC	38.4*	3.8	-1.7	-1.2	-1.2	61.5*
Cc1nc(NC(=O)c2csc3ccccc23)sc1C	3.4	0.2	-150.9	-3.3	-3.0	59.6*
COc1ccc(C2(O)CCN(CC(=O)Nc3nccs3)CC2)c(OC)c1	4.7	7.7	-2.7	2.4	2.8	87.6*
C/C=C/C=C/C(=O)[C@@H]1[C@@H]([C@]2(C)OC(=O)C(C)=C2O)[C@H]2/C(=C(O)/C=C/C=C/C)C(=O)[C@]1(C)C(=O)C2(C)O (some centres undefined)	·	·	·	2.4	·	·
C=CCn1c(-c2ccc(N)cc2)nc2ccccc21	4.5	1.4	-49.8	·	-1.8	24.4
Oc1ccccc1/C=N/Nc1cc(N2CCCC2)nc(N2CCCC2)n1	1.8	9.2	5.6	2.3	5.1	96.1*
COc1ccc(C(=O)c2cc([N+](=O)[O-])ccc2N2CCOCC2)cc1	6.7	93.7*	92.8*	57.1*	91.8*	-0.9
SMILES	MT stabilize HCS	BaF3 tox	APP 5UTR inh	bCat nuc transl	Ba/F3 V617F tox	Lmaj promast
CC(C(=O)NC1CCCc2ccccc21)N1CCN(Cc2ccc3c(c2)OCO3)CC1 (centres undefined)	1.4	1.8	-10.0	-1.7	-1.4	86.2*
CCN1C(=O)CSc2ccc(C(=O)NCc3ccc(OC)cc3)cc21	1.6	2.0	·	·	-1.5	-2.4
CCc1cc2c(=O)n(-c3ccc(C)cc3)cnc2s1	2.0	0.9	-92.5	-2.9	-5.5	0.2
COC(=O)c1cc(=O)n(Cc2ccc3c(c2)OCO3)c(=Nc2ccc(F)c(Cl)c2)s1	6.5	7.0	6.9	·	-2.1	100.2*
Cn1nc(-c2ccc(NCCO)c([N+](=O)[O-])c2)c2ccccc2c1=O	4.5	-3.6	2.8	-0.2	3.8	1.9
COc1cc(NC(=S)NCCC(c2ccccc2)c2ccccc2)cc(OC)c1	4.4	5.3	-8.6	-3.9	-1.1	46.6
CCC(C)[C@H](N)c1cn([C@@H](Cc2ccc(O)cc2)C(=O)N2CCNCC2)nn1 (some centres undefined)	6.6	-1.6	11.1	-1.8	-3.0	-5.2
COc1ccc(/C=C2\CCc3ccccc3C2=O)cc1OC	0.8	5.5	-62.0	-0.7	-1.6	51.4*
CCN(N=Nc1cccc([N+](=O)[O-])c1)c1cccc([N+](=O)[O-])c1	1.7	3.0	-2.1	·	-3.4	-4.2
Cc1cc(CN(C)Cc2ccc(OCC(O)CN(C)Cc3ccccc3)cc2)on1 (centres undefined)	3.1	6.4	14.8	0.0	0.2	87.5*
Cc1nc(-c2cc(-c3nc(-c4ccc(C(F)(F)F)cc4)no3)no2)cs1	·	61.1*	·	-0.2	-0.9	·
Cc1sc(NC(=O)c2ccco2)c(C(c2cccnc2)N2CCCC2)c1C (centres undefined)	3.8	6.2	5.5	0.5	-4.8	99.0*
Cc1cccc2cc3c(nc12)SC(=NCC1CCCO1)N(Cc1ccco1)C3 (centres undefined)	32.5*	8.9	2.0	2.9	8.6	33.4
Cc1occc(=O)c1O	3.5	6.5	-8.9	·	-3.5	-8.4
CC(C)CN1CCN(Cc2ccc(CN3CCCCC3)s2)CC1CCO (centres undefined)	3.8	2.4	1.7	-2.0	-2.8	8.0
O=Nc1c2nc3ccccc3n(O)c-2c2ccccc12	9.7	9.4	-39.7	3.9	1.1	11.1
CC(C)c1nc(SCC(=O)N2CCCc3ccccc32)c2c(=O)n(C)c(=O)n(C)c2n1	4.5	-1.3	-15.5	-0.3	-4.9	51.2*
Cc1cc(C)c(C)c(S(=O)(=O)N2CCN(CC(=O)Nc3ccc([N+](=O)[O-])cc3)CC2)c1C	1.6	6.1	6.5	0.6	-0.3	-5.0
CCOC(=O)c1ccc(NC(=S)Nc2ccc(C)cc2)cc1	4.3	6.2	-24.9	0.0	0.9	-7.1
N#C/C(=C(/O)c1ccc(Cl)c([N+](=O)[O-])c1)c1nc2ccccc2[nH]1	·	2.1	·	-4.1	-2.5	·
COc1ccc2nc(NC(=O)CN(C)S(=O)(=O)c3cccs3)sc2c1	3.5	0.8	-14.2	1.6	-0.8	47.2
